PKA-R2B activ = activates the human PKA-R2B holoenzyme complex; P22694+P31323; PKA-R2B holoenzyme dissociation, Cy5-IP20 fluorescence polarization; R2B truncated from residue 108, S112A mutant; 0% DMSO only, 100% 113 µM cGMP; activation, % at 11.4 µM; 340,000 tested, 0.079% active;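 active = activation above a cutoff set at the mean over all compounds plus 3 SD, cut at about 18% in these data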;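 also: higher means more holoenzyme dissociation and a rise in polarization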
Target sequence (P31323 whole entry, looked up, other chains not shown, the tested form may be a part): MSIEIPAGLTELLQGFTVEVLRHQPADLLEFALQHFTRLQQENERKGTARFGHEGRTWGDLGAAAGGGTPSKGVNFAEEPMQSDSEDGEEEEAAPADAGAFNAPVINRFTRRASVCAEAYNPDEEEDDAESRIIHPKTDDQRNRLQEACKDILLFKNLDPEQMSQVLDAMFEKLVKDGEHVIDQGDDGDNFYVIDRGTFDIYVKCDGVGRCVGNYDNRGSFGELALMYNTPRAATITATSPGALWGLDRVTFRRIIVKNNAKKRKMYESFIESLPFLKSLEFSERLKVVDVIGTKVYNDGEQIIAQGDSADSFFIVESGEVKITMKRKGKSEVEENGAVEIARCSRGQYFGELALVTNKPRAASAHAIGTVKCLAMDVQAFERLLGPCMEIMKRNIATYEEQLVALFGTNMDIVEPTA
Vif inh = inhibitors of HIV Vif | HEK293T cells, Vif self-association by quenched fluorescence, imaging, 24 h | inhibition, % at 7.49 µM | 340,000 tested, 0.35% active | AID 602346; in the data active = inhibition above about 50%, passing the limit was not always enough
PKA-R1A activ = PKA-R1A complex activation | P00514+P68181 | PKA-R1A dissociation, Cy5-IP20 fluorescence polarization; scaled: DMSO 0%, 113 µM cGMP 100% | activation, % at 11.4 µM | 340,000 tested, 0.083% active | AID 504707;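 active = percent activation above the mean of all tested compounds plus 3 SD, cut at about 19% in these data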;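 also: higher means more PKAc released from R1A so a rise in polarization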
SR-BI DiI inh = mouse SR-BI HDL lipid transfer inhibition; Q61009; ldlA[mSR-BI] CHO cells, DiI-HDL uptake fluorescence, 3 h; inhibition, % at 12.5 µM; 320,000 tested, 0.96% active;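 active = mean replicate inhibition of at least 70% and a set share of replicates each scoring 70 or more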;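 also: 0% = median of neutral control wells and 100% = median of positive control wells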
SR-BI uptake up = enhances SR-BI lipid uptake from DiI-HDL; CHO ldlA[mSR-BI] cells, DiI-HDL uptake fluorescence, 3 h; 100 = double the neutral-control signal; activation, % at 12.5 µM; 320,000 tested, 0.096% active; AID 504775;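 active = mean replicate activation of at least 60% and every replicate at or above 60%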;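 also: 0% = median plate neutral-control signal and 100% = twice that signal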
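Test system: SR-BI-overexpressing, LDLR-lacking CHO cells; Also added: labelled HDL, 10 µg/mL; Measured by: bottom-read cell fluorescence after medium removal, ex 550/em 595 nm; Timing: 3 h uptake period with compound, 37 °C; Buffer or medium: F12, 0.5% BSA, 25 mM HEPES; Doses: single compound concentration, delivered by pin transfer.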
* marks the source's active call; other numbers are inactive results; i = inactive; . = not tested or not shown; + = active, no number. Rows were chosen to be rich in hits. Some 1.4% of all compounds tested hit in one or more screens of this group.

SMILES | PKA-R2B activ | Vif inh | PKA-R1A activ | SR-BI DiI inh | SR-BI uptake up
CCCCCn1c(N)c(-c2nc3ccccc3s2)c2c([N+](=O)[O-])nn(CC)c(=O)c21 | 1 | 1 | -5 | 83* | -83
CN(C)CCNC=C(C(=O)Nc1ccc(Cl)cc1Cl)C(=O)Nc1ccc(Cl)cc1Cl | -1 | 7 | -1 | -82 | 82*
C/C(=N\O)C(C)Oc1ccc(Cl)cc1 (centres undefined) | 3 | -3 | -3 | 1 | -1
COc1cccc(C(C)(O)c2nc(-c3ccccc3OC)cs2)c1 (centres undefined) | . | 57* | . | . | .
NC(=S)N/N=C/c1ccc(-c2cccc([N+](=O)[O-])c2)o1 | -6 | 1 | 1 | 78* | -78
O=C(NCc1ccccc1)c1onc(CSc2ccc(Cl)cc2)c1C(=O)NCc1ccccc1 | 2 | -3 | 2 | -30 | 30
COc1cc(-c2cnc3c(NC=O)cc(-c4cccc(NC(C)=O)c4)cn23)cc(OC)c1OC | . | 73* | . | . | .
COc1ccc([N+](=O)[O-])cc1NC(=O)c1cn(-c2ccc(Cl)cc2)c(=O)c2ccccc12 | -9 | 24 | 6 | 74* | -74
Oc1ccccc1N=Nc1ccccc1O | -2 | 1 | 1 | 87* | -87
O=CNC1c2ccccc2CCc2ccccc21 | -18 | 61* | 2 | 5 | -5
Cn1nc(-c2ccc(Cl)cc2)c2cc(C(=O)NCCCN3CCCC3)sc21 | -21 | 2 | 0 | 76* | -76
Cc1onc(-c2ccccc2)c1C(=O)NC(=S)NNC(=O)c1ccccc1O | -1 | . | -4 | 117* | -117
COc1cc2c(cc1OC)CN(c1ccc([N+](=O)[O-])cc1Cl)CC2 | 1 | -1 | 8 | 80* | -80
CCCC(=O)Nc1nnc(S(=O)(=O)N(CC)c2ccccc2)s1 | 14 | -15 | 0 | 25 | -25
Cc1cc(CNC(=O)c2cccc3c2C(=O)c2ccc(-c4ccc(F)cc4OCc4ccccc4)cc2S3(=O)=O)c(C(F)(F)F)o1 | -19 | 1 | -2 | 90* | -90
COc1ccc(O)c(/C=N/NC(=O)c2ccc(OCc3cccc(Br)c3)cc2)c1 | -7 | 1 | -1 | 129* | -129
COc1ccccc1C(NC(=O)C1CCN(CCOc2ccc(Cl)cc2)CC1)c1ccccn1 (centres undefined) | . | -2 | . | . | .
Brc1nc(-c2ccccc2)nc(-c2ccccc2)c1Br | . | 69* | . | . | .
Nc1ccc(-c2cc3ccccc3oc2=O)cc1 | 6 | -5 | -2 | 4 | -4
COc1cc(NC(=O)c2cccc(Cl)c2)ccc1NC(=O)c1cccs1 | -6 | -3 | -3 | 75* | -75
Cc1ccc(-n2nc(C)cc2Nc2ncc(Cl)cc2Cl)cc1 | -10 | 2 | 3 | 82* | -82
COc1ccc(C(=O)N/C(=C\c2cn(C)c3ccccc23)C(=O)N2CCOCC2)cc1 | 7 | 3 | 0 | -5 | 5
CC(=O)c1c(C)[nH]c(C(=O)OCC(=O)Nc2cc(C(F)(F)F)ccc2N2CCOCC2)c1C | -6 | -14 | -4 | 72* | -72
CCOC(=O)c1sc2nc(-c3ccco3)c3c(c2c1N)CC(C)(C)OC3 | 6 | 2 | -8 | 75* | -75
S=C1NC2=C(CCCC2=C2SCCCS2)C(c2ccccc2)N1 (centres undefined) | -2 | 11 | -2 | -2 | 2
SMILES | PKA-R2B activ | Vif inh | PKA-R1A activ | SR-BI DiI inh | SR-BI uptake up
O=[N+]([O-])c1ccc(Sc2ccccn2)nc1 | 2 | 2 | -2 | 0 | 0
CCOC(=O)C1=C(C)NC(=O)C(C#N)C1c1ccco1 (centres undefined) | -8 | 2 | -2 | -61 | 61*
C=CCNC(=S)Nc1sc2c(c1C(=O)OCC)CC(C(C)C)OC2 (centres undefined) | -5 | -13 | -7 | 74* | -74
COc1ccc([N+](=O)[O-])cc1NC(=S)NC(NC(=O)C(c1ccccc1)c1ccccc1)C(Cl)(Cl)Cl (centres undefined) | -7 | . | -6 | 87* | -87
Cc1cn([C@H]2C[C@H](O)[C@@H](/C=C/C(=O)NCc3ccco3)O2)c(=O)[nH]c1=O | . | 1 | . | . | .
Cc1cc(C)cc(C(=O)NCC(=O)OC(C)C(=O)N(C)c2ccccc2)c1 (centres undefined) | -8 | -8 | -12 | 16 | -16
O=c1c2sc3ccccc3c2[nH]c(=S)n1CCN1CCOCC1 | -4 | -2 | 2 | -71 | 71*
COc1cc(NC(=S)NC(=O)c2cc(C)cc(C)c2)ccc1NC(=O)c1cccs1 | 9 | 4 | -1 | 57 | -57
COc1cc(C)ccc1S(=O)(=O)NC(=O)C1(C)CCN1C(=O)Cc1ccc(Cl)cc1Cl (centres undefined) | . | -3 | . | . | .
COc1ccc(-c2csc(NC(C)=O)n2)cc1OC | -6 | 18 | -9 | 4 | -4
O=C(CNC(=O)c1ccco1)NNC(=O)c1n[nH]c(=O)c2ccccc12 | 3 | 0 | 3 | -52 | 52
CCCCn1c(N)c(-c2nc3ccccc3s2)c2c([N+](=O)[O-])nn(C)c(=O)c21 | 3 | 0 | 6 | 93* | -93
COc1ccc(Cl)cc1NC(=O)CN1C(=O)CC(C)S(=O)(=O)c2ccccc21 (centres undefined) | 6 | -7 | 7 | 20 | -20
COc1ccc(-c2coc(CCC(=O)N3CCN(c4cc(C)ccc4C)CC3)n2)cc1 | -15 | -12 | -11 | -24 | 24
N#CCC(=O)Nc1ccc(C(=O)NNC(=S)NC2CCCCC2)cc1 | . | 124* | . | . | .
COc1cc(OC)cc(C(=O)Nc2nc(CC(=O)NCc3ccc(F)cc3)cs2)c1 | 0 | -10 | 0 | 53 | -53
Cc1cc2nc(Cl)c(Cl)nc2cc1C | -13 | 67* | -15 | -21 | 21
O=C(N/N=C/c1ccc(OCc2ccc(F)cc2)cc1)c1ccccc1 | 8 | 1 | 10 | 39 | -39
CCCCNS(=O)(=O)c1cccc(NC(=O)[C@H]2C[C@H](O)[C@@H](CO)O2)c1 | . | 11 | . | . | .
CCc1c(O)nc(SCC(=O)Nc2ccc(Cl)cc2)n(-c2ccccc2)c1=O | -3 | 0 | -4 | . | .
Cc1ccc(-c2nnn3c2nc(NCCc2ccc(S(N)(=O)=O)cc2)c2ccccc23)cc1 | 0 | 38 | -1 | -88 | 88*

High-throughput results as filed in PubChem.
